From PubChem BioAssay AID624007 (Broad Institute, 2012) come the findings set out here.

The structures appear in SMILES notation. Unmarked numbers belong to inactive results.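 The calls were made as follows: active = compounds lowering the uptake signal whose fitted half-maximal concentration is at most twice their top valid dose; inconclusive = flat curve between 30% and 70% signal loss, or poor fit; inactive = opposite direction, flat near zero, or potency beyond limit.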

This assay in a line: DiI-HDL uptake inhibition in parental ldlA7 cells, dose response, counter-screen for SR-BI HDL uptake inhibitor project, cell-based, CHO ldlA7, fluorescence, dry powder, set 2 (AID 624007). Conditions: 3 h. The gist of the method: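 Assay system: ldlA7 CHO cells without LDL receptor, no mSR-BI overexpression; Medium: HEPES-buffered (pH 7.4) F12 plus 0.5% fatty acid-free BSA; Reagent: DiI-labelled HDL, 10 µg/mL final; Schedule: 3 h co-incubation of compounds and DiI-HDL at 37 °C; Detection: DiI fluorescence, bottom read, Ex 550/Em 595 nm.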
For orientation: A counterscreen serves to expose hits that act by an unwanted route or on another target.

For the compound `CC(C)NC(=O)Nc1ccc2c(c1)C(=O)N([C@H](C)CO)C[C@@H](C)[C@H](CN(C)S(=O)(=O)c1ccc(Cl)cc1)O2`, the DiI-HDL uptake signal change vs neutral control (%), lower = more inhibition is, setting by setting: (at 0.001 nM) -2.43%; (at 0.1 nM) 5.95%.

On to `CC(C)NC(=O)Nc1ccc2c(c1)C(=O)N([C@@H](C)CO)C[C@H](C)[C@@H](CN(C)S(=O)(=O)c1ccc(Cl)cc1)O2`, for which the DiI-HDL uptake signal change vs neutral control (%), lower = more inhibition (at 0.002 nM) was 5.3%.

Regarding `CC(C)NC(=O)Nc1ccc2c(c1)CC(=O)N([C@H](C)CO)C[C@@H](C)[C@H](CN(C)S(=O)(=O)c1ccc(Cl)cc1)O2`, where the note is “at 0.1 nM”, the DiI-HDL uptake signal change vs neutral control (%), lower = more inhibition is 4.77%.

For the compound `CC(C)NC(=O)Nc1ccc2c(c1)C(=O)N([C@H](C)CO)C[C@@H](C)[C@@H](CN(C)S(=O)(=O)c1ccc(Cl)cc1)O2`, the DiI-HDL uptake signal change vs neutral control (%), lower = more inhibition (at 0.6 nM) was 5.71%.

As to `CC(C)NC(=O)Nc1ccc2c(c1)C(=O)N([C@@H](C)CO)C[C@@H](C)[C@@H](CN(C)S(=O)(=O)c1ccc(Cl)cc1)O2`, the DiI-HDL uptake signal change vs neutral control (%), lower = more inhibition (at 1.6 nM) is 4.53%.

`CC(C)NC(=O)Nc1ccc2c(c1)C(=O)N([C@H](C)CO)C[C@H](C)[C@H](CN(C)S(=O)(=O)c1ccc(Cl)cc1)O2`: the DiI-HDL uptake signal change vs neutral control (%), lower = more inhibition (at 15 nM) is 8.44%.

For the compound `CC(C)NC(=O)Nc1ccc2c(c1)C(=O)N([C@@H](C)CO)C[C@H](C)[C@H](CN(C)S(=O)(=O)c1ccc(Cl)cc1)O2`, the DiI-HDL uptake signal change vs neutral control (%), lower = more inhibition (at 46 nM) was 8.74%.

Regarding `CC(C)NC(=O)Nc1cccc2c1O[C@@H](CN(C)S(=O)(=O)c1ccc(Cl)cc1)[C@H](C)CN([C@H](C)CO)C2=O`, the DiI-HDL uptake signal change vs neutral control (%), lower = more inhibition (at 420 nM) was 9.23%.
